Env fusion inh = blocks HIV Env-driven cell-cell fusion | HeLa-JRFL Env/CEM21 cell fusion, luciferase | AID 651610 | actives 1.1% (n = 360,000) | inhibition, % at 12.3 µM;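 active = mean replicate inhibition score of at least 50 and every replicate individually at or above 50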;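 note: 0% = plate neutral controls and 100% = maraviroc near 300 nM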
Cneo AK release = Cryptococcus neoformans lysis via adenylate kinase release; C. neoformans lysis, adenylate kinase release luminescence, 4 h; normalised: neutral wells 0, clomiphene wells 100; lysis activity, % at 15 µM; actives 0.2% (n = 360,000);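 active = mean lysis activity across replicates of at least 80%, whatever share of replicates individually reach that level; inactive = mean lysis activity below 80%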
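Assay system: log-phase C. neoformans yeast / Quantity: yeast cell density of 5 × 10^6 cells/mL / Medium: fresh YPD growth medium / Compound: single dose / Timing: static 4 h at 37 °C with compound, 1 h detection / Measured by: adenylate kinase release luminescence / Read-out: lysis from increased AK signal / Benchmarks: Clomiphene as positive lysis control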
miR-122 sensor = inhibitors of miR-122 in Huh7 cells; Huh7 miR-122 Renilla luciferase sensor, 48 h; neutral wells = 0, positive control = 100; activation (reporter increase), % at 12.5 µM; actives 0.3% (n = 340,000);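 active = mean replicate activation score at least 90 and every replicate individually at or above 90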;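 note: higher luciferase means less miR-122 activity so hits act as miR-122 inhibitors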
GSIS activator = GLuc luminescence reporter in INS-1E cells, primary screen for activators of glucose-dependent secretion of insulin. INS-1E GLuc reporter insulin secretion, 2-3 h. activation, % at 16.6 µM. actives 0.61% (n = 370,000);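 active = lowest replicate activation of at least 40%, so every replicate reaches that level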;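 note: 0% = median of neutral control wells and 100% = median of IBMX positive control wells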
Rtt109 Vps75 = blocks Candida albicans Rtt109/Vps75 acetyltransferase activity; inhibition, % at 34.9 µM; purified Rtt109/Vps75, ThioGlo CoA-SH fluorescence, 4 h; AID 540336; actives 0.16% (n = 330,000);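 active = inhibition of at least 50% in every replicate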
Target sequence (Q5AAJ8 whole entry, looked up): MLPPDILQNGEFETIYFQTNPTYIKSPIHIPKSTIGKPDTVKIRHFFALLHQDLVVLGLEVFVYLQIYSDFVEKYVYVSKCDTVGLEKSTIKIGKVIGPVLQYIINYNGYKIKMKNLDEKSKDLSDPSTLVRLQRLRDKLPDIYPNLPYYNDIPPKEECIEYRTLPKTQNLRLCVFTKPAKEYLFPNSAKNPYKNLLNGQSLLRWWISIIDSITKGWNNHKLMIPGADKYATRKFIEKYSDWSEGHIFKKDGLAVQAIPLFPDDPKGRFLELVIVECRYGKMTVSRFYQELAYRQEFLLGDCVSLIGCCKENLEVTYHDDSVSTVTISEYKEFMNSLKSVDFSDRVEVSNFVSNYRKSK
dFosB act = enhances mouse delta FosB homodimer DNA binding | purified delta FosB, TAMRA-CDK5 oligo fluorescence polarization; percent of positive-control signal above neutral wells | activation, % at 25 µM | actives 0.99% (n = 340,000) | AID 493131;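 active = mean activation above about 17%, with every replicate also reaching it, limit read from the data, passing the limit was not always enough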
An asterisk follows results filed as active; x = no result shown; ! = repeats disagree; [ ] = dose if it differs, or a comment. Sampled rows, rich in hits. Any-hit rate of the full collection: about 2.4%.

SMILES	Env fusion inh	Cneo AK release	miR-122 sensor	GSIS activator	Rtt109 Vps75	dFosB act
CC1CCCN(S(=O)(=O)c2ccc(NC(=O)CNC3CCCC3)cc2)C1 (stereo not given)	7	-1	5	12	1	-15
COc1cc(S(=O)(=O)N(Cc2ccco2)C2CCCC2)ccc1-n1cnnn1	x	-2	22	-34	9	-2
COc1ccc(NC(=O)Nc2ccc3c(c2)C(=O)N([C@@H](C)CO)C[C@H](C)[C@H](CN(C)Cc2ccc(C(=O)O)cc2)OCCCC[C@@H](C)O3)cc1	38[16.7 µM]	55	-6[16.7 µM]	0	x	x
COc1cc2c(cc1OC)CN(c1ncccc1[N+](=O)[O-])CC2	-52	x	x	50*	x	-6
O=C(CSc1nnc(-c2cc3ccccc3cc2O)n1Cc1ccco1)c1ccc(F)cc1	-23	-1	231*	x	7	-6
N#Cc1c(NC(=O)c2ccccc2)sc2c1CCCCC2	x	-20	3	x	3	3
Cc1ccc(-c2ccc3c(c2)O[C@@H](CN(C)Cc2ccccc2)[C@H](C)CN([C@@H](C)CO)S3(=O)=O)cc1	24[16.7 µM]	6	17[16.7 µM]	5	x	x
Cc1cc(Nc2ccccc2)nc(NCc2ccccc2)n1	26	x	x	-32	-1	4
C[C@H]1CN([C@@H](C)CO)C(=O)c2cc(C3=CCCCC3)cnc2O[C@H]1CN(C)C(=O)Cc1cccnc1	7[16.7 µM]	0	2[16.7 µM]	30	x	x
CC(=O)Nc1nonc1-n1nnc(C(=O)NCc2ccccc2)c1C	-13	0	266*	x	-16	1
CC[C@@]12C(=O)N(c3cccc(C)c3)C(=O)N1[C@H](c1ccc(Br)cc1)[C@@H]1C(=O)N(C(C)(C)C)C(=O)[C@@H]12	54	1	-4	5	9	-10
Cc1ccc(NC(=O)c2ccc(OCC3CCCO3)cc2)cc1Cl (stereo not given)	70*	12	0	-2	x	x
O=[N+]([O-])c1cccc(COc2ccccc2CN2CCCCC2)c1	-99	-3	2	56*	-2	-3
O=C(Nc1ccccc1)c1ccc2c(c1)OCCO2	x	x	-5	x	1	2
COc1ccc(S(=O)(=O)N(C)C[C@@H]2Oc3c(NC(=O)Nc4ccc(C(F)(F)F)cc4)cccc3C(=O)N([C@@H](C)CO)C[C@H]2C)cc1	-47[16.7 µM]	-1	-4[16.7 µM]	2	x	x
Cc1ccc(S(=O)(=O)N2CCN(C(=O)COC(=O)c3cccnc3Cl)CC2)c(C)c1	x	-1	-1	-18	-7	-2
C[C@@H]1CN([C@@H](C)CO)C(=O)Cc2cc(N(C)C)ccc2O[C@H]1CN(C)Cc1ccc(C(=O)Nc2ccccc2N)cc1	-16[16.7 µM]	-2	113*[16.7 µM]	14	x	x
C[C@H]1CN(C)C(=O)c2cccc(N(C)C)c2O[C@H]1CN(C)S(C)(=O)=O	x	x	x	16	x	x
CC(C)Nc1ccc(Nc2ccnc3cc4ccccc4cc23)cc1	-83	x	x	-61	0	68*
COc1ccc2oc(C(=O)Nc3nnc(C)s3)c(C)c2c1	-29	-1	-9	53*	-3	-6
O=S(=O)(NCCC1=CCCCC1)c1ccccc1Br	5	-7	140*	-12	38	-12
CCn1c(COc2ccc(Cl)cc2)nnc1SCc1nc2ccccc2[nH]1	114*	4	6	x	0	-19
O=C(CCCc1nc(-c2ccc(Cl)cc2)no1)Nc1cccnc1	61*	-2	-1	x	7	-4
CO[C@@H]1CN(C)C(=O)c2ccc(NC(=O)c3ccno3)cc2OC[C@H](C)NC[C@H]1C	x	x	x	20	x	x
COc1ccc(C(=O)CC(=O)c2ccccc2)cc1	-101	1	8	-23	x	x
SMILES	Env fusion inh	Cneo AK release	miR-122 sensor	GSIS activator	Rtt109 Vps75	dFosB act
COCC#Cc1cnc2c(c1)C(=O)N([C@@H](C)CO)C[C@H](C)[C@H](CN(C)C(=O)Nc1ccc(OC)cc1)O2	-13[16.7 µM]	109*	25[16.7 µM]	21	x	x
CCOC(=O)C1(C)C=C(Nc2ccc(OC)cc2)C(=O)N1c1ccc(OC)cc1 (stereo not given)	14	1	2	59*	-4	-2
Nc1nc(F)nc2c1ncn2[C@@H]1O[C@H](CO)[C@@H](O)[C@H]1O	73*	2	-27	x	9	3
C[C@@H]1CN([C@@H](C)CO)C(=O)c2cc(NC(=O)c3ccccc3)ccc2O[C@@H](C)CCCCO[C@H]1CN(C)Cc1ccc(C(F)(F)F)cc1	18[16.7 µM]	-1	-9[16.7 µM]	-13	x	x
C=CCc1c(Cl)nc(C)nc1NCc1ccccc1	59*	-3	-7	-5	3	-3
COCC(=O)N1CC2(C1)[C@@H](c1ccccc1)[C@H](CO)N2C(=O)c1cccnc1	x	x	x	0	x	x
CC(C)NC(=O)N1CC2(C1)[C@H](c1ccccc1)[C@@H](CO)N2C(=O)C1CCC1	x	x	x	7	x	x
CCOC(=O)/C=c1\sc2n(c1=O)CCN=2	-27	-1	0	48*	-7	6
Cc1ccc(-c2nn(-c3ccccc3)c3[nH]c(=O)c(CNCc4ccccc4)cc23)cc1	x	2	-1	9	0	21*
Cc1ccc(S(=O)(=O)N(C)C[C@H]2Oc3ncc(Br)cc3C(=O)N([C@@H](C)CO)C[C@@H]2C)cc1	77*[16.7 µM]	-8	4[16.7 µM]	-21	x	x
O=C(c1cccnc1)N1CC[C@@H]2[C@H](CO)Nc3ccc(-c4ccc(F)cc4)cc3[C@@H]21	x	-2	-10[16.7 µM]	-10	x	x
Cc1cc(C)cc(NC(=O)COC(=O)c2ccc3c(c2)OCCO3)c1	x	-1	3	7	7	0
C[C@H]1CN([C@@H](C)CO)C(=O)c2cccc(NS(=O)(=O)c3ccc(Cl)cc3)c2O[C@@H]1CN(C)Cc1ccccc1	-12[16.7 µM]	2	3[16.7 µM]	4	x	x
COc1ccc(/C(=C/c2ccc(OC(F)F)c(OC)c2)C(=O)O)cc1OC	-8	x	x	75*	0	3
CC[C@@]12C(=O)N(c3cccc(Br)c3)C(=O)N1[C@H](c1ccc(Cl)cc1)[C@@H]1C(=O)N(C3CCCCC3)C(=O)[C@@H]12	94*	-2	x	18	6	-8
Cc1ccc(NC(=O)CSc2nnc(NC(=O)c3ccco3)s2)cc1	15	-1	-2	0	x	-6
OC(CNCCC1C=Nc2ccccc21)Cn1c2ccc(Cl)cc2c2cc(Cl)ccc21 (stereo not given)	3	-1	-55	647*	-16	-103
O=C(Cc1csc(Nc2nc(=S)[nH]c3ccccc23)n1)NCc1cccc(Cl)c1	-26	2	5	4	3	4
O=C(N[C@H]1CC[C@H](CC(=O)N2CCOCC2)O[C@@H]1CO)c1ccc2c(c1)OCO2	5[16.7 µM]	-3	x	1	x	x

Source: PubChem
